# From ChEMBL document CHEMBL1687724, “Roles of NF-kappaB activation and peroxisome proliferator-activated receptor gamma inhibition in the effect of rifampin on inducible nitric oxide synthase transcription in human lung epithelial cells” (Antimicrob Agents Chemother, 2009)
# Active and inactive are the calls of the source. The calls are words filed in the database; no cut-off is given here.
# Tests used:
# A549 [1] = assay: Reduction in PPARgamma expression in human A549 cells assessed as increase in 100 ng/ml IL1-beta, TNF-alpha and IFN-gamma-induced PPARgamma down regulation normalized to beta-actin expression level at 50 ug/ml by Western blot analysis; assay type: functional, cell-based
# How it was run: (§1)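 A549 cells starved 24 h, then 24 h with medium, cytokine mix (100 ng/ml each), or mix plus graded rifampin; whole-cell extracts immunoblotted with mouse anti-PPARγ, signal normalized to β-actin by densitometry; five experiments, mean ± SEM, unpaired t test.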
# A549 [2] = assay: Effect on NF-kappaB activation in human A549 cells assessed as degradation of inhibitory subunit IkappaB after 30 mins at 50 ug/ml by Western blot analysis; assay type: functional, cell-based
# How it was run: (§2)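 A549 cells (2 × 10⁶/dish) starved 24 h, then exposed to cytokine mix (100 ng/ml each) ± rifampin 50 μg/ml, or rifampin alone; lysates taken over time (30 min to 3 h), 20–30 μg protein immunoblotted for IκB, ECL detection, densitometry; three experiments.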
# DLD-1 = assay: Effect on iNOS expression in human DLD1 cells assessed as increase in 100 ng/ml IL1-beta, TNF-alpha and IFN-gamma-stimulated iNOS […] expression normalized to beta-actin expression level at 10 to 50 ug/ml after 24 hrs by Western blot analysis; assay type: functional, cell-based
# A549 [3] = assay: Effect on JNK phosphorylation in human A549 cells assessed as increase in IL1-beta, TNF-alpha and IFN-gamma-induced phosphorylation at 50 ug/ml after 15 to 30 mins by Western immunoblotting analysis; assay type: functional, cell-based
# How it was run: (§3)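 A549 cells serum/antibiotic-starved 24 h, then given cytokine mix (IL-1β, TNF-α, IFN-γ) with or without rifampin (50 μg/ml); total lysates at 15, 30, 60 min; 20–30 μg protein on 10% SDS-PAGE, immunoblotted for phospho-ERK1/2, phospho-JNK, phospho-p38 and total forms; ECL detection, densitometry.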
# HT-29 = assay: Effect on iNOS expression in human HT-29 cells assessed as increase in 100 ng/ml IL1-beta, TNF-alpha and IFN-gamma-stimulated iNOS […] expression normalized to beta-actin expression level at 10 to 50 ug/ml after 24 hrs by Western blot analysis; assay type: functional, cell-based
# [4] = target: Nitric oxide synthase, inducible (Homo sapiens) (UniProt P35228); assay: Effect on iNOS in human A549 cells assessed as increase in iNOS mRNA expression at 50 ug/ml after 19 hrs by TaqMan real-time RT-PCR relative to control; assay type: cell-based
# How it was run: (§4)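 A549 cells starved 24 h, then 19 h with cytokine mix (100 ng/ml each) ± rifampin 10 or 50 μg/ml (DMSO stock diluted ≥1:1,000); 2 μg total RNA reverse transcribed (random hexamers), iNOS by TaqMan real-time RT-PCR normalized to β-actin; medium-only control set to 1; four experiments, mean ± SEM.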
# A549 [5] = assay: Effect on NF-kappaB activation in 100 ng/ml IL-1beta, TNF-alpha and IFN-gamma-stimulated human A549 cells assessed as degradation of inhibitory subunit IkappaB measured upto 3 hrs at 50 ug/ml by Western blot analysis; assay type: functional, cell-based; how it was run: as §2
# A549 [6] = assay: Effect on iNOS expression in human A549 cells assessed as fold increase in 100 ng/ml IL1-beta, TNF-alpha and IFN-gamma-stimulated iNOS mRNA expression at 50 ug/ml after 19 hrs by TaqMan real-time RT-PCR relative to control; assay type: functional; how it was run: as §4
# [7] = Cmax in serum of human patient undergoing fibre-optic bronchoscopy at 600 mg, po administered as single dose; assay type: ADME, organism-based; design: dose 600 mg, route oral
# A549 [8] = assay: Induction of NF-kappaB activation in human A549 cells assessed as fold increase in NF-kappaB/DNA binding at 50 ug/ml by electrophoretic mobility shift assay; assay type: functional, cell-based
# How it was run: (§5)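 Nuclear extracts from A549 cells 2 h after cytokine mix (IL-1β, TNF-α, IFN-γ) ± rifampin 50 μg/ml; 2 μl extract bound to biotin-labeled NF-κB consensus probe, 5% native PAGE in TBE, streptavidin-HRP chemiluminescence; specificity checked with cold NF-κB oligonucleotide.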
# A549 [9] = assay: Induction of iNOS expression in human A549 cells at 25 to 50 ug/ml by Western blot analysis in presence of IFN-gamma; assay type: functional, cell-based
# How it was run: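 A549 cells starved 24 h, then given rifampin with IFN-γ, each agent alone, or cytokine mix; total cell extracts prepared 20 h after stimulation and immunoblotted with rabbit anti-iNOS, ECL detection.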
# A549 [10] = assay: Effect on STAT-1 phosphorylation in human A549 cells assessed as increase in IL1-beta, TNF-alpha and IFN-gamma-induced phosphorylation at 50 ug/ml after 15 to 30 mins by Western immunoblotting analysis; assay type: functional, cell-based
# How it was run: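 A549 cells starved 24 h in serum- and antibiotic-free medium, treated with cytokine mix (IL-1β, TNF-α, IFN-γ) ± rifampin; total lysates immunoblotted (10% SDS-PAGE, PVDF) with rabbit anti-phospho-STAT-1; ECL detection with densitometry.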
# A549 [11] = assay: Effect on PPARgamma expression in human A549 cells assessed as decrease in PPARgamma expression normalized to beta-actin expression level at 50 ug/ml by Western blot analysis; assay type: functional, cell-based; how it was run: as §1
# A549 [12] = assay: Induction of NF-kappaB activation in IL1-beta, TNF-alpha and IFN-gamma-stimulated human A549 cells assessed as fold increase in NF-kappaB/DNA binding at 50 ug/ml by electrophoretic mobility shift assay; assay type: functional; how it was run: as §5
# A549 [13] = assay: Induction of iNOS expression in human A549 cells at 25 to 50 ug/ml by Western blot analysis; assay type: functional, cell-based
# A549 [14] = assay: Effect on iNOS expression in human A549 cells assessed as fold increase in 100 ng/ml IL1-beta, TNF-alpha and IFN-gamma-stimulated iNOS mRNA expression at 10 ug/ml after 19 hrs by TaqMan real-time RT-PCR relative to control; assay type: functional; how it was run: as §4
# A549 [15] = assay: Effect on p38 phosphorylation in human A549 cells assessed as increase in IL1-beta, TNF-alpha and IFN-gamma-induced phosphorylation at 50 ug/ml after 15 to 30 mins by Western immunoblotting analysis; assay type: functional, cell-based; how it was run: as §3
# A549 [16] = assay: Effect on ERK1/2 phosphorylation in human A549 cells assessed as increase in IL1-beta, TNF-alpha and IFN-gamma-induced phosphorylation at 50 ug/ml after 15 to 30 mins by Western immunoblotting analysis; assay type: functional, cell-based; how it was run: as §3
# A549 [17] = assay: Effect on NF-kappaB activation in 100 ng/ml IL-1beta, TNF-alpha and IFN-gamma-stimulated human A549 cells assessed as degradation of inhibitory subunit IkappaB at 50 ug/ml by Western blot analysis; assay type: functional, cell-based; how it was run: as §2
# Chain of Nitric oxide synthase, inducible (Homo sapiens) (P35228 whole entry): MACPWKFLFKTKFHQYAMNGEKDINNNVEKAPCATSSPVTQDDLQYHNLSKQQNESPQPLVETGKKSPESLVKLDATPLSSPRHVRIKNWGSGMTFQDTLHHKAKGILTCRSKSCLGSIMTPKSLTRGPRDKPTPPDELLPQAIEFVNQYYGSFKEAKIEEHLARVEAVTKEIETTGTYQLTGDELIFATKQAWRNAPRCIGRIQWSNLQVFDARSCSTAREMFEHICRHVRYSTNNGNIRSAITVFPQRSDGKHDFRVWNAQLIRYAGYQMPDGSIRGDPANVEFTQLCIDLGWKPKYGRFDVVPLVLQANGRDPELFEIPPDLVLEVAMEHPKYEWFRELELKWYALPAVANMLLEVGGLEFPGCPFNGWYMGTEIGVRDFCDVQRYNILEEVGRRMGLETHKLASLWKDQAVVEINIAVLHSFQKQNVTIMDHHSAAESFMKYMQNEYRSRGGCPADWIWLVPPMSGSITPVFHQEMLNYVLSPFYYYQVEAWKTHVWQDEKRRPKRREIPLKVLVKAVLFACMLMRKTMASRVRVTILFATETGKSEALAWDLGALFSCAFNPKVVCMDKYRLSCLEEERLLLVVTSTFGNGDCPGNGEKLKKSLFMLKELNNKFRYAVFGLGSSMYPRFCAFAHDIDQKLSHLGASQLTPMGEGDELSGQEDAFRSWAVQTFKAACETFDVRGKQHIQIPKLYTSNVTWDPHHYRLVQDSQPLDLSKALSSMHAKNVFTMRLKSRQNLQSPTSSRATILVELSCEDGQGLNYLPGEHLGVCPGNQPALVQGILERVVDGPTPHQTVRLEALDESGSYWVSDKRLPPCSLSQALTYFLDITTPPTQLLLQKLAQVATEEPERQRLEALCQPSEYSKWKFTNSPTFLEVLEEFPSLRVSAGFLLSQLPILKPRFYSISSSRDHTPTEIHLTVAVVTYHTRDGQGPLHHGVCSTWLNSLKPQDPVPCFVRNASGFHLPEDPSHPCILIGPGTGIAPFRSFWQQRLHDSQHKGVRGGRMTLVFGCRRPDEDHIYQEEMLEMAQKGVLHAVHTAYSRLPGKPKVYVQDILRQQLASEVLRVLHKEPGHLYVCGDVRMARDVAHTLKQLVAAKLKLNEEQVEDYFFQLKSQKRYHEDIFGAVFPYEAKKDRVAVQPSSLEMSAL
structure (smiles),measurement,setting,value
CO[C@H]1/C=C/O[C@@]2(C)Oc3c(C)c(O)c4c(O)c(c(/C=N/N5CCN(C)CC5)c(O)c4c3C2=O)NC(=O)/C(C)=C\C=C\[C@H](C)[C@H](O)[C@@H](C)[C@@H](O)[C@@H](C)[C@H](OC(C)=O)[C@@H]1C [RIFAMPIN],Activity,A549 [1],Active
same,Activity,A549 [2],Active
same,Activity,DLD-1,inactive
same,Activity,A549 [3],inactive
same,Activity,HT-29,Dose-dependent effect
same,Activity,[4],inactive
same,Activity,A549 [5],Active
same,fold change (FC),A549 [6],4
same,Cmax,[7],15000 ng/mL
same,Activity,A549 [8],Active
same,Activity,A549 [9],Active
same,Activity,A549 [10],inactive
same,Activity,A549 [11],inactive
same,fold change (FC),A549 [12],2.1
same,Activity,A549 [13],inactive
same,fold change (FC),A549 [14],1.9
same,Activity,A549 [15],inactive
same,Activity,A549 [16],inactive
same,Activity,A549 [17],Active
